Data published in ChEMBL document CHEMBL3877271, “Antagonizing STAT3 activation with benzo[b]thiophene 1, 1-dioxide based small molecules” (Eur J Med Chem, 2017).
The source made the active and inactive calls. The calls are words filed in the database; no cut-off is given here.

Experiments:
MDA-MB-231 [1] = experiment: Induction of apoptosis in human MDA-MB-231 cells assessed as early apoptotic cells at 1 uM after 24 hrs by Annexin-V FITC/propidium iodide staining based flow cytometry (reference value: 3.8%); format: functional
MDA-MB-231 [2] = experiment: Induction of apoptosis in human MDA-MB-231 cells assessed as necrotic cells at 3 uM after 24 hrs by Annexin-V FITC/propidium iodide staining based flow cytometry (reference value: 4.1%); format: functional
MDA-MB-231 [3] = experiment: Induction of apoptosis in human MDA-MB-231 cells assessed as necrotic cells at 5 uM after 24 hrs by Annexin-V FITC/propidium iodide staining based flow cytometry (reference value: 4.1%); format: functional
MDA-MB-231 [4] = experiment: Induction of ROS generation in human MDA-MB-231 cells at 1 uM after 24 hrs by DCFH-DA staining based flow cytometry relative to control; format: functional
How it was run: (§1)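 3 × 10⁵ cells/well in 6-well plates treated 24 h (0, 1, 3, 5 µM). Medium replaced with serum-free medium holding DCFH-DA at 10 µM final, 20 min at 37 °C. Cells washed twice, trypsinised, resuspended in warm PBS and read by flow cytometry.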

[5] = biological target: Signal transducer and activator of transcription 3 (Homo sapiens) (UniProt P40763); experiment: Inhibition of IL-6-stimulated STAT3 phosphorylation in human MDA-MB-231 cells preincubated for 12 hrs followed by IL-6 addition measured after 30 mins by Western blot method; format: cell-based
Sequence of Signal transducer and activator of transcription 3 (Homo sapiens) (P40763 whole entry): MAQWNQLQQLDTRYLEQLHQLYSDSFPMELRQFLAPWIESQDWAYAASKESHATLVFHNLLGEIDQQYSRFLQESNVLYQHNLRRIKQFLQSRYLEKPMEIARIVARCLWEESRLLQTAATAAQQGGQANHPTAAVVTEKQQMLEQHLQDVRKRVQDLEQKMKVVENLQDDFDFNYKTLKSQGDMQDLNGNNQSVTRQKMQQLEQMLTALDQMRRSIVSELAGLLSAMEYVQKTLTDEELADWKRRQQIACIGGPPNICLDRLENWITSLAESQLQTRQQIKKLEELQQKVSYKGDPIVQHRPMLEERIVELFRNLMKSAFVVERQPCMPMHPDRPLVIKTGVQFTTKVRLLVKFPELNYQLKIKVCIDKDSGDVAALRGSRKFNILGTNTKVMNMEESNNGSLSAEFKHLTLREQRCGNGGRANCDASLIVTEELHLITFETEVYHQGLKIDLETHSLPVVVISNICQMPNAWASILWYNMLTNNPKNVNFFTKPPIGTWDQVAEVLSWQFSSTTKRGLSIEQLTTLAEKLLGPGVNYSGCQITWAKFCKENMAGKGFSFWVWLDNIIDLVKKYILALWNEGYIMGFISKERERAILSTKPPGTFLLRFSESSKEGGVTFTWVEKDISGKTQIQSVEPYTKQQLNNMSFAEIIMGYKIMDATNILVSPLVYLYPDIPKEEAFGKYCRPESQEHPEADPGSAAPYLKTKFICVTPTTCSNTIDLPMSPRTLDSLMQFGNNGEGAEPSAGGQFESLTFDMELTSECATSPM
How it was run: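 Cells adhered overnight in 6-well plates, then serum-starved. Left untreated or given 1-5 µM for 12 h, then stimulated with IL-6 (25 ng/mL). Harvested 30 min later for western blot of p-STAT3.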

MDA-MB-231 [6] = experiment: Induction of apoptosis in human MDA-MB-231 cells assessed as early apoptotic cells at 3 uM after 24 hrs by Annexin-V FITC/propidium iodide staining based flow cytometry (reference value: 3.8%); format: functional
[7] = biological target: Signal transducer and activator of transcription 3 (Homo sapiens) (UniProt P40763); experiment: Inhibition of STAT3 phosphorylation at Tyr-705 residue in human MDA-MB-231 cells after 24 hrs by Western blot method; format: cell-based
MDA-MB-231 [8] = experiment: Potency index, ratio of stattic IC50 to compound IC50 for human MDA-MB-231 cells; format: functional
[9] = biological target: Signal transducer and activator of transcription 3 (Homo sapiens) (UniProt P40763); experiment: Inhibition of STAT3 dimer DNA binding activity in human MDA-MB-231 nuclear extract at 1 to 5 uM preincubated for 24 hrs followed by addition of [32P]hSIE by electrophoretic mobility shift assay
How it was run: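 Cells treated 24 h in fresh growth medium. Nuclear extracts of equal total protein incubated with ³²P-labelled hSIE oligonucleotide probe and resolved by EMSA; Stattic 5 µM as comparator.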

[10] = Antitumor activity against mouse 4T1 cells implanted in ICR mouse assessed as tumor growth inhibition at 10 mg/kg, ip daily for 11 consecutive days measured on day 12 relative to control; format: functional; conditions: 4T1, ip, 288 h, read-out: TGI
How it was run: (§2)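 Male ICR mice, 5 weeks old, inoculated with 2 × 10⁶ 4T1 cells at the right armpit. At 24 h, randomised into groups of 6 and dosed i.p.; vehicle PBS/DMSO (8:2) daily for 11 days. Killed day 12; tumours weighed; TI% = (1 − mean treated/mean control weight) × 100. Tumour p-STAT3 and STAT3 assessed by western blot.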

[11] = Antiproliferative activity against human HCT116 cells after 72 hrs by MTT assay; format: functional, cell-based; conditions: HCT-116, 72 h
How it was run: (§3)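 Cells in RPMI-1640 with 10% FBS, penicillin/streptomycin, 37 °C, 5% CO₂; seeded 3000-5000 cells/well, left overnight (16 h), then medium replaced with fresh medium holding serial dilutions in triplicate for 72 h. MTT read-out; viability = absorbance of treated/solvent control × 100%. Stattic served as reference.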

A549 = experiment: Potency index, ratio of stattic IC50 to compound IC50 for human A549 cells; format: functional
[12] = Antiproliferative activity against human MDA-MB-231 cells after 72 hrs by MTT assay; format: functional, cell-based; conditions: MDA-MB-231, 72 h; how it was run: as §3
MDA-MB-231 [13] = experiment: Induction of apoptosis in human MDA-MB-231 cells assessed as live cells at 1 uM after 24 hrs by Annexin-V FITC/propidium iodide staining based flow cytometry (reference value: 90.3%); format: functional
MDA-MB-231 [14] = experiment: Induction of apoptosis in human MDA-MB-231 cells assessed as necrotic cells at 1 uM after 24 hrs by Annexin-V FITC/propidium iodide staining based flow cytometry (reference value: 4.1%); format: functional
Mus musculus = experiment: In vivo inhibition of STAT3 phosphorylation in ICR mouse tumor implanted with mouse 4T1 cells at 10 mg/kg, ip daily for 11 days measured on day 12 by Western blot method; format: functional, organism-based; how it was run: as §2
MDA-MB-231 [15] = experiment: Induction of apoptosis in human MDA-MB-231 cells assessed as late apoptotic cells at 7 uM after 24 hrs by Annexin-V FITC/propidium iodide staining based flow cytometry (reference value: 1.8%); format: functional
MDA-MB-231 [16] = experiment: Induction of apoptosis in human MDA-MB-231 cells assessed as live cells at 3 uM after 24 hrs by Annexin-V FITC/propidium iodide staining based flow cytometry (reference value: 90.3%); format: functional
MCF7 = experiment: Potency index, ratio of stattic IC50 to compound IC50 for human MCF7 cells; format: functional
MDA-MB-231 [17] = experiment: Induction of apoptosis in human MDA-MB-231 cells after 24 hrs by Annexin-V FITC/propidium iodide staining based flow cytometry; format: functional, cell-based
MDA-MB-231 [18] = experiment: Induction of apoptosis in human MDA-MB-231 cells assessed as late apoptotic cells at 3 uM after 24 hrs by Annexin-V FITC/propidium iodide staining based flow cytometry (reference value: 1.8%); format: functional
MDA-MB-231 [19] = experiment: Induction of ROS generation in human MDA-MB-231 cells at 5 uM after 24 hrs by DCFH-DA staining based flow cytometry relative to control; format: functional; how it was run: as §1
MDA-MB-231 [20] = experiment: Inhibition of colony formation in human MDA-MB-231 cells up to 6 uM incubated for 24 hrs measured after 14 days by crystal violet staining based assay; format: functional, cell-based
How it was run: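 Cells plated at 800-1000 per well in 6-well plates. Treated next day with vehicle or 0.5-6 µM for 24 h, then grown 10-14 d until colonies appeared. Stained with crystal violet for 4 h; colonies scored manually.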

MDA-MB-231 [21] = experiment: Induction of ROS generation in human MDA-MB-231 cells at 3 uM after 24 hrs by DCFH-DA staining based flow cytometry relative to control; format: functional; how it was run: as §1
MDA-MB-231 [22] = experiment: Induction of apoptosis in human MDA-MB-231 cells assessed as live cells at 5 uM after 24 hrs by Annexin-V FITC/propidium iodide staining based flow cytometry (reference value: 90.3%); format: functional
MDA-MB-231 [23] = experiment: Induction of apoptosis in human MDA-MB-231 cells assessed as necrotic cells at 7 uM after 24 hrs by Annexin-V FITC/propidium iodide staining based flow cytometry (reference value: 4.1%); format: functional
[24] = Antiproliferative activity against human MCF7 cells after 72 hrs by MTT assay; format: functional, cell-based; conditions: MCF7, 72 h; how it was run: as §3
[25] = biological target: Signal transducer and activator of transcription 3 (Homo sapiens) (UniProt P40763); experiment: Inhibition of STAT3 in human MDA-MB-231 cells assessed as downregulation of Bcl2 expression at 1 to 5 uM after 24 hrs by Western blot method; format: cell-based
How it was run: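 MDA-MB-231 cells treated 24 h, trypsinised and lysed in RIPA buffer (50 mM Tris-HCl pH 7.4, 150 mM NaCl, 0.25% deoxycholate, 1% NP-40, 1 mM EDTA, protease inhibitors). Equal total protein from whole-cell lysates immunoblotted; Stattic 5 µM used as comparator.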

O=S1(=O)C=Cc2cccc(Nc3cccc(C(F)(F)F)c3)c21 showed an Activity (MDA-MB-231 [1]) of 6.3%, an Activity (MDA-MB-231 [2]) of 5.8% and an Activity (MDA-MB-231 [3]) of 7.2%. For the same molecule, the “fold change (FC)” value (MDA-MB-231 [4]) was 1.37, the inhibition [5] was “Dose-dependent effect” and the Activity (MDA-MB-231 [6]) was 6.8%. The inhibition [7] was “Dose-dependent effect”, the “Ratio IC50” value (MDA-MB-231 [8]) was 1.5 - 12 and the inhibition [9] was “Active”. The inhibition in vivo at 10 mg/kg [10] was 61%, the IC50 [11] was 330 nM and the “Ratio IC50” value (A549) was 1.5 - 12. It also gave an IC50 [12] of 680 nM, an Activity (MDA-MB-231 [13]) of 84.2% and an Activity (MDA-MB-231 [14]) of 6.2%. The inhibition (Mus musculus) was “Active”, the Activity (MDA-MB-231 [15]) was 8.7% and the Activity (MDA-MB-231 [16]) was 83.4%. The “Ratio IC50” value (MCF7) was 1.5 - 12, the Activity (MDA-MB-231 [17]) was “Dose-dependent effect” and the Activity (MDA-MB-231 [18]) was 4.1%. For the same molecule, the “fold change (FC)” value (MDA-MB-231 [19]) was 1.94, the inhibition (MDA-MB-231 [20]) was “Active” and the “fold change (FC)” value (MDA-MB-231 [21]) was 1.74. For the same molecule, the Activity (MDA-MB-231 [22]) was 75.3%, the Activity (MDA-MB-231 [23]) was 6.9% and the IC50 [24] was 750 nM. For the same molecule, the inhibition [25] was “Active”.
